According to ChEMBL document CHEMBL4765490 (J Med Chem, 2021):
pIC50, pKi: −log10 of the molar value. Values belong to the compound of their own block, whether it stands above or below them.

Columns and labels:
[1] = Inhibition of PKA (unknown origin) incubated for 30 mins using REBtide substrate by ADP-Glo assay; parameters: species or system Homo sapiens
In short: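 ADP-Glo reagent was added for 40 min, then detection reagent for 30 min, and luminescence was read. Three experiments in duplicate; curves fitted as for GRK.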

[2] = target: G protein-coupled receptor kinase 6 (Homo sapiens) (UniProt P43250); assay: Inhibition of GRK6 (unknown origin) at 1 uM relative to control
Sequence of G protein-coupled receptor kinase 6 (Homo sapiens) (P43250 whole entry, looked up): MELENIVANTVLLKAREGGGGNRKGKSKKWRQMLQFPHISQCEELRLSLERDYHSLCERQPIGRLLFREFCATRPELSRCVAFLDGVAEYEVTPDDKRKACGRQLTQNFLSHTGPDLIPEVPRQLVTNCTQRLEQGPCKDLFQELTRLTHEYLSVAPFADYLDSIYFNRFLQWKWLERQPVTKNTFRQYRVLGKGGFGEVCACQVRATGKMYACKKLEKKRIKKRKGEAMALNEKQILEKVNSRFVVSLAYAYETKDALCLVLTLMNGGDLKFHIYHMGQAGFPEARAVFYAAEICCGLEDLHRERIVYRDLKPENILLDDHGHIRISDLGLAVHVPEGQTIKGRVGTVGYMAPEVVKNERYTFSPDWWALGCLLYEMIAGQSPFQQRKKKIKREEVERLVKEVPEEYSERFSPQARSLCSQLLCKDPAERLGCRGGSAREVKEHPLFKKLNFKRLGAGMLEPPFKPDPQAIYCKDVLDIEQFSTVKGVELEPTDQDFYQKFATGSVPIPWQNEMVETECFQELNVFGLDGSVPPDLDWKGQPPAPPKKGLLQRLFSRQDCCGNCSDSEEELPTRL

[3] = organism: Homo sapiens
[4] = target: T1, G protein-coupled receptor kinase 5 (Homo sapiens, UniProt P34947); assay: Covalent inhibition of GRK5 (unknown origin) using porcine brain tubulin as substrate by [gamma32P]ATP based radiometric assay
Target sequence in this assay (P34947 whole entry): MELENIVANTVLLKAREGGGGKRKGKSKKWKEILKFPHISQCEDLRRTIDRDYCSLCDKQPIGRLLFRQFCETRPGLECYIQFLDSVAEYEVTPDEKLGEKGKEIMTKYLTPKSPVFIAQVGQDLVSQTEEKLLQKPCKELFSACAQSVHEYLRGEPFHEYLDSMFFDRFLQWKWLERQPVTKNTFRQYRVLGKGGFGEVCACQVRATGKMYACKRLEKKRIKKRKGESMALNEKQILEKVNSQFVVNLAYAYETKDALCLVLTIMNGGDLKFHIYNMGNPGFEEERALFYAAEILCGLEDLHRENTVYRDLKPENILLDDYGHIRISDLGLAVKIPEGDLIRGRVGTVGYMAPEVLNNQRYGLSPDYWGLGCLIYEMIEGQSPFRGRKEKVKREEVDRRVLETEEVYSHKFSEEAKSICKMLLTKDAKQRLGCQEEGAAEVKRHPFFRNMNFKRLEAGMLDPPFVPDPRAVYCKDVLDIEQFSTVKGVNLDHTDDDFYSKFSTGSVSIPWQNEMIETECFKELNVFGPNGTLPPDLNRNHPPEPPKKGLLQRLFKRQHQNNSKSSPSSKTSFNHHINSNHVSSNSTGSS

[5] = target: T1, G protein-coupled receptor kinase 5
Target sequence in this assay (P34947 whole entry, looked up): as the sequence (P34947 whole entry) above

[6] = target: T2, G protein-coupled receptor kinase 3 (Homo sapiens) (UniProt P35626); assay: Inhibition of GRK3 (unknown origin) at 1 uM relative to control; settings: time 3-5 min
T2 sequence (whole entry): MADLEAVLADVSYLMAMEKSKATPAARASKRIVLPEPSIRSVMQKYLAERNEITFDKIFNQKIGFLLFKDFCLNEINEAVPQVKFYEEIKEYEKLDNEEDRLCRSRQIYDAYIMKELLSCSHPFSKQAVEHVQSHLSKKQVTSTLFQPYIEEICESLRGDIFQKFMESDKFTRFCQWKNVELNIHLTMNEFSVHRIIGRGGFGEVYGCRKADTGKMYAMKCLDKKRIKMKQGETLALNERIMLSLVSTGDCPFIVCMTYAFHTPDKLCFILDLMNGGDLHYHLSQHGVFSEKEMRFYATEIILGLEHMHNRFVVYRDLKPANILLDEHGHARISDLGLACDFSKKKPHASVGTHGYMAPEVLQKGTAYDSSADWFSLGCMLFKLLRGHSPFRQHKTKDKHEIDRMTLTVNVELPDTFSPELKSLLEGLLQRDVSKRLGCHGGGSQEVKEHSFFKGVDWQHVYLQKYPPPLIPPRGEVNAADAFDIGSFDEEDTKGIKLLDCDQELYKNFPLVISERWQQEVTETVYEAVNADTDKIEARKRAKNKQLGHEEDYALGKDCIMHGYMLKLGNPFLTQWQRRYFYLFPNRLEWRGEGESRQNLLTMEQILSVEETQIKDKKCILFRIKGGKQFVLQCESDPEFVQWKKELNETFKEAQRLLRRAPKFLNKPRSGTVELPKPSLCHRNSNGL

[7] = target: T3, Beta-adrenergic receptor kinase 1 (Bos taurus, UniProt P21146); assay: Inhibition of bovine GRK2 using porcine brain tubulin as substrate incubated for 3 to 5 mins by [gamma32P]ATP based radiometric assay
T3 sequence (P21146 whole entry): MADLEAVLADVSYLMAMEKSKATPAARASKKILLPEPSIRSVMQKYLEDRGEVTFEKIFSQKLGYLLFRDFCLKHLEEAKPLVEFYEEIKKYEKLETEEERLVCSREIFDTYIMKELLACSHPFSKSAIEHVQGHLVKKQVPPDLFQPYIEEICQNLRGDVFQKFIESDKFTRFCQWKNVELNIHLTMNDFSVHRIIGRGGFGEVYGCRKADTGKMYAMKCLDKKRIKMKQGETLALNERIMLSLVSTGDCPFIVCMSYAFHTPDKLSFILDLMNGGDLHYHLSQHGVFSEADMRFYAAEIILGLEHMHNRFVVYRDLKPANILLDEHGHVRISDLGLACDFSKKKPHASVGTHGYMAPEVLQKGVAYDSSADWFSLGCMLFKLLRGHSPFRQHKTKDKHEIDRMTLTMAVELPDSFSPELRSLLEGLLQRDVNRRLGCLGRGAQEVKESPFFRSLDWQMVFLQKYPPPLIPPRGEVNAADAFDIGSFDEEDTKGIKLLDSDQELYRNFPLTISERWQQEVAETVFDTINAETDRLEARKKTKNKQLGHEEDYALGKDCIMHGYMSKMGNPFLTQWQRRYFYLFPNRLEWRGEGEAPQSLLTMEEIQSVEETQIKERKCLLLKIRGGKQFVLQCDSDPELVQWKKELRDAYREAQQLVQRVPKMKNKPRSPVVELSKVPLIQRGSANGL

[8] = Metabolic stability in human liver microsomes assessed as half life at 100 uM in presence of NADPH by LC-MS/MS analysis; type: ADME, Microsome
In short: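 Stock in DMSO (1 mM) was diluted to a 100 μM working solution in 0.1 M phosphate buffer with 3.3 mM MgCl2. Microsomes (20 mg/mL) were primed with NADPH at 37 °C for 3 min, then dosed with compound. Samples were taken at 0, 5, 10, 15, 30, 45 and 60 min and stopped with cold acetonitrile containing internal standard. Protein was spun out before analysis.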

[9] = target: T1, G protein-coupled receptor kinase 5; assay: Inhibition of human GRK5 using porcine brain tubulin as substrate incubated for 3 to 5 mins by [gamma32P]ATP based radiometric assay
Target sequence in this assay (P34947 whole entry): as the sequence (P34947 whole entry) above

[10] = Thermodynamic solubility of compound in phosphate buffer at 6 pH by shake flask method; type: physicochemical; settings: pH 6, read-out: Therm_solubility

Compound: CC1=C(C(=O)Nc2ccc3[nH]ncc3c2)C(c2ccc(F)c(C(=O)NCc3ccccn3)c2)NC(=O)N1 (centres undefined)
pIC50 [1]: < 3.60

Compound: Cc1[nH]c(/C=C2\C(=O)Nc3ccc(C(=O)N[C@H](C)c4ccccc4)cc32)c(C)c1NC(=O)/C(C#N)=C/C(C)(C)C
pIC50 [1]: < 3.60

Compound: Cc1[nH]c(/C=C2\C(=O)Nc3ccc(C(=O)N[C@H](C)c4ccccc4)cc32)c(C)c1NC(=O)C(O)CCl (some centres undefined)
pIC50 [1]: < 3.60

Compound: Cc1[nH]c(/C=C2\C(=O)Nc3ccc(C(=O)N[C@H](C)c4ccccc4)cc32)c(C)c1NC(=O)CBr (mixture of isomers)
inhibition [2]: 97%
Ratio IC50 [3]: 5
pKi [4]: 6.96
pIC50 [1]: < 3.60
Kinact [5]: > 1 min⁻¹
inhibition [6]: 21%

Compound: Cc1[nH]c(/C=C2\C(=O)Nc3ccc(C(=O)N[C@H](C)c4ccccc4)cc32)c(C)c1NC(=O)CCl (mixture of isomers)
pIC50 [1]: < 3.60
t1/2 [8]: 13.3 min

Compound: CCN(CC)CCNC(=O)c1c(C)[nH]c(/C=C2\C(=O)Nc3ccc(F)cc32)c1C (mixture of isomers) [SUNITINIB]
solubility thermodynamic [10]: 350 µg/mL

Compound: Fc1ccc([C@@H]2CCNC[C@H]2COc2ccc3c(c2)OCO3)cc1 [PAROXETINE]
pIC50 [1]: 3.07

Next, values leading:

pIC50 [1]: < 3.60
Compound: C=CCNC(=O)c1c(C)[nH]c(/C=C2\C(=O)Nc3ccc(C(=O)N[C@H](C)c4ccccc4)cc32)c1C

pIC50 [1]: < 3.60
Compound: CCN(CC)CCNC(=O)c1c(C)[nH]c(/C=C2\C(=O)Nc3ccc(C(=O)N[C@H](C)c4ccccc4)cc32)c1C

inhibition [2]: 94%
Compound: C#CCNC(=O)c1c(C)[nH]c(/C=C2\C(=O)Nc3ccc(C(=O)N[C@H](C)c4ccccc4)cc32)c1C

pIC50 [1]: < 3.60
pIC50 [7]: 3.89
Compound: C#CCCNC(=O)c1c(C)[nH]c(/C=C2\C(=O)Nc3ccc(C(=O)N[C@H](C)c4ccccc4)cc32)c1C (mixture of isomers)

pIC50 [9]: 5.71
Compound: C=CCCNC(=O)c1c(C)[nH]c(/C=C2\C(=O)Nc3ccc(C(=O)N[C@H](C)c4ccccc4)cc32)c1C (mixture of isomers)
